Experiment [1] has as its target Kappa-type opioid receptor (Homo sapiens) (UniProt P41145). The experiment can be described thus: Antagonist activity at human kappa opioid receptor expressed in CHO cells by [35S]GTP-gamma-S assay. The experiment is classed as functional, cell-based. The gist of the method:
(§1)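 Ke from rightward shift of the agonist concentration–response curve (DAMGO μ, DPDPE δ, U69,593 κ) by one fixed concentration of test compound; membranes from stably transfected CHO cells, 0.1 nM [35S]GTPγS, 10 μM GDP, 50 mM HEPES pH 7.4, 1 h room temperature, duplicates, filtration then scintillation counting; EC50s by three-parameter logistic fit, Ke = [L]/[(A′/A) − 1].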

Experiment [2] addresses Mu-type opioid receptor (Homo sapiens) (UniProt P35372). The experiment can be described thus: Antagonist activity at human mu opioid receptor expressed in CHO cells by [35S]GTP-gamma-S assay. The experiment is classed as functional, cell-based.
Experiment [3] has as its target T1, Delta-type opioid receptor (Homo sapiens, UniProt P41143). The experiment can be described thus: Antagonist activity at human delta opioid receptor expressed in CHO cells by [35S]GTPgammaS assay. The experiment is classed as functional, cell-based. The gist of the method:
as §1

Experiment [4] in a line: Selectivity for antagonist activity at human mu opioid receptor to kappa opioid receptor expressed in CHO cells by [35S]GTP-gamma-S assay. The experiment is classed as functional.
Experiment [5] in a line: Selectivity for antagonist activity at human delta opioid receptor to kappa opioid receptor expressed in CHO cells by [35S]GTP-gamma-S assay. The experiment is classed as functional.
The nature of experiment [6]: Agonist activity at opioid receptor relative to U69,593. The experiment is classed as functional.
Experiment [7] deals with Kappa-type opioid receptor (Homo sapiens) (UniProt P41145). The experiment can be described thus: Intrinsic activity at human kappa opioid receptor expressed in CHO cells upto 10 uM by [35S]GTP-gamma-S assay. The experiment is classed as functional, cell-based. The essentials: (§2)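 Screened at 10 μM for agonist or inverse-agonist activity on CHO membrane homogenates expressing human δ, κ or μ receptor; 0.1 nM [35S]GTPγS, 1 μM GDP, 50 mM HEPES pH 7.4, 1 h room temperature, duplicates; bound label separated by vacuum filtration over GF-B, scintillation counted, normalized to vehicle basal binding; subtype-selective agonist run as positive control.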

In experiment [8] the target is Mu-type opioid receptor (Homo sapiens) (UniProt P35372). Put plainly: Intrinsic activity at human […] mu receptor expressed in CHO cells upto 10 uM by [35S]GTP-gamma-S assay. The experiment is classed as functional, cell-based. The gist of the method: as §2
Experiment [9] addresses T1, Delta-type opioid receptor. The experiment can be described thus: Intrinsic activity at human delta opioid receptor expressed in CHO cells upto 10 uM by [35S]GTP-gamma-S assay. The experiment is classed as functional, cell-based. The essentials: as §2
In experiment [10] the target is T1, Delta-type opioid receptor. Put plainly: Binding affinity to delta opioid receptor.
A short description of experiment [11]: Binding affinity to opiate receptor.

Active and inactive are the calls of the source. No cut-off for these calls is given here. Where only a bound is given, the exact number is not on record here.

T1 sequence (P41143 whole entry): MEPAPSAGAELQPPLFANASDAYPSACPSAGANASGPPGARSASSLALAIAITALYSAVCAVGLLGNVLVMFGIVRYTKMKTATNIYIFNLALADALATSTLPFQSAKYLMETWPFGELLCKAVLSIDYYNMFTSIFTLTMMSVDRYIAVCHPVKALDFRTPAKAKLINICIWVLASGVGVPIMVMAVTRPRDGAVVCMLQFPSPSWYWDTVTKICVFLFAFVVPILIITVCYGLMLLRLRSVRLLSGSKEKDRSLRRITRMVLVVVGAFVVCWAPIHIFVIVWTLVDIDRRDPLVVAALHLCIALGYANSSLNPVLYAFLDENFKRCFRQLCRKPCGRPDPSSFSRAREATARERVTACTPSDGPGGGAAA
Kappa-type opioid receptor (Homo sapiens), sequence (P41145 whole entry): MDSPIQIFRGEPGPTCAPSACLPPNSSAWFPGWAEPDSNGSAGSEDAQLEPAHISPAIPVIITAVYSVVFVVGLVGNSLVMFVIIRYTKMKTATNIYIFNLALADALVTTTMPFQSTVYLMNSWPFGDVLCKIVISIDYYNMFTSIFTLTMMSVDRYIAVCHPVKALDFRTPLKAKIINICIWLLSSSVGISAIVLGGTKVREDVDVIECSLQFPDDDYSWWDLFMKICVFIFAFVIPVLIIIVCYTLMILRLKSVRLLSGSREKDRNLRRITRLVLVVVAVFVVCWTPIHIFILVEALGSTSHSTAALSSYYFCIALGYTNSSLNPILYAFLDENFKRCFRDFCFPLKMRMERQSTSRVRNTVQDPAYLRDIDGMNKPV
Mu-type opioid receptor (Homo sapiens), sequence (P35372 whole entry): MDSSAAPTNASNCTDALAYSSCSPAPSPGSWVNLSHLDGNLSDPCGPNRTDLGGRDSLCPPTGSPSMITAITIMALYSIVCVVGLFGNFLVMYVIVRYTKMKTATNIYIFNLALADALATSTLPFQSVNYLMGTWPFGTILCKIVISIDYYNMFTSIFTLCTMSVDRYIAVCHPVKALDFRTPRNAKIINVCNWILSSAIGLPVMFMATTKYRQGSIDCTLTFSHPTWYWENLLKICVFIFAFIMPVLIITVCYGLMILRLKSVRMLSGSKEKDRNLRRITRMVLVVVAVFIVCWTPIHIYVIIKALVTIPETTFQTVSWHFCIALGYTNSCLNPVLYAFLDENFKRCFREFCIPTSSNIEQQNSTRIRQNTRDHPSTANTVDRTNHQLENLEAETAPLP

On to `O=c1cc(-c2ccc(O)cc2)oc2cc(O)ccc12`, for which the Ke in experiment [1] worked out at 1610 nM; in [2] it was 480 nM; in experiment [3], 2090 nM. Also, the Antagonist selectivity ratio in experiment [4] came out at 0.3. In addition, the “Ratio Ki” value in experiment [5] worked out at 1.3.
Take `COc1ccc([C@@H]2CC(=O)c3c(O)cc(O)cc3O2)cc1O`: the Ke in [1], in experiment [2] and in experiment [3] was above 10000 nM each time.
For `Oc1cc(O)c2c(c1)O[C@H](c1ccc(O)c(O)c1)[C@H](O)C2`, the Intrinsic activity entry in [6] was “inactive”.
Regarding `O=C1CC(c2ccc(O)cc2)Oc2ccccc21` (stereo not drawn) [4'-HYDROXY-FLAVANONE], the results for the Ke in experiment [1], in experiment [2] and in experiment [3] were 550 nM, 590 nM and 3490 nM, respectively. Moreover, the Antagonist selectivity ratio in experiment [4] is given as 1.1. Besides, in [5], the “Ratio Ki” value came out at 6.3.
Consider `Oc1cc(O)c2c(c1)O[C@@H](c1ccc(O)c(O)c1)[C@@H](O)C2` [(+)-EPICATECHIN], for which the figures for the Ke in [1], in [2] and in experiment [3] were 5810 nM, 3020 nM and 2170 nM, respectively. Besides, the Antagonist selectivity ratio in experiment [4] was 0.52. Besides, in experiment [5], the “Ratio Ki” value came out at 0.37. For the same compound, in [6], the Intrinsic activity entry is “inactive”.
For the compound `O=C1c2c(O)cc(O)cc2O[C@H](c2ccc(O)c(O)c2)[C@H]1O` [(+)-TAXIFOLIN], the Ke in [1] stood at 3280 nM; in [2], 3070 nM; in experiment [3], 3820 nM. The Antagonist selectivity ratio in experiment [4] came out at 0.93. For the same compound, the “Ratio Ki” value in experiment [5] came out at 1.2.
As to `O=C(O[C@@H]1Cc2c(O)cc(O)cc2O[C@H]1c1ccc(O)c(O)c1)c1cc(O)c(O)c(O)c1` [(-)-CATECHINGALLATE], the Ke in [1] came out at 220 nM; in experiment [2] it was 210 nM; in experiment [3], 950 nM. Moreover, the Antagonist selectivity ratio in experiment [4] was 0.95. Moreover, the “Ratio Ki” value in experiment [5] was 4.3. For the same compound, the Intrinsic activity result in experiment [7], in experiment [8] and in experiment [9] was “inactive” throughout.
On to `Oc1cc(O)c2c(c1)O[C@@H](c1ccc(O)c(O)c1)[C@H](O)C2` [(-)-CATECHIN], for which the Ke in [1] worked out at 3600 nM; in experiment [2], 2400 nM; in experiment [3] it was 1770 nM. Further, in [4], the Antagonist selectivity ratio came out at 0.67. In addition, the “Ratio Ki” value in experiment [5] amounted to 0.49. The Emax in [6] is 18%.
On to `O=c1cc(-c2ccc(O)c(-c3c(O)cc(O)c4c(=O)cc(-c5ccc(O)cc5)oc34)c2)oc2cc(O)cc(O)c12` [AMENTOFLAVONE], for which, in experiment [10], the Ki stood at 36 nM. The Ke was 490 nM in experiment [1], above 10000 nM in experiment [2] and 6000 nM in experiment [3]. Moreover, in [4], the Antagonist selectivity ratio is on record as above 20. For the same compound, the “Ratio Ki” value in [5] is on record as 12. The Intrinsic activity entry in experiment [7], in [8] and in [9] was “inactive” each time.
Consider `O=c1cc(-c2ccc(O)cc2)oc2cc(O)cc(O)c12` [APIGENIN], for which the Ke in experiment [1] turned out to be 410 nM; in [2] it was 410 nM; in experiment [3], 970 nM. In experiment [4], the Antagonist selectivity ratio stood at 1. Besides, the “Ratio Ki” value in experiment [5] is listed as 2.4. Besides, the Intrinsic activity result in experiment [7], in experiment [8] and in experiment [9] was “inactive” in each case.
With `Oc1cc(O)c2c(c1)O[C@H](c1ccc(O)c(O)c1)[C@@H](O)C2` [CIANIDANOL], the Ke in [1] is 320 nM; in experiment [2] it was above 10000 nM; in experiment [3] it was 1180 nM. The results for the “Ratio pKi” value in experiment [4] and in [5] were above 31 and 3.7, respectively. Also, the Intrinsic activity entry in experiment [6] is “inactive”.
As to `O=C(O[C@@H]1Cc2c(O)cc(O)cc2O[C@@H]1c1ccc(O)c(O)c1)c1cc(O)c(O)c(O)c1` [EPICATECHIN GALLATE], the figures for the Ke in experiment [1], in experiment [2] and in experiment [3] were 1900 nM, 1500 nM and 1700 nM, respectively. Further, in experiment [4], the Antagonist selectivity ratio was found to be 0.79. Also, the “Ratio Ki” value in experiment [5] turned out to be 0.89. The Intrinsic activity entry in experiment [7], in experiment [8] and in experiment [9] was “inactive” in each case. Further, the IC50 in [11] was found to be 36 nM.
As for `Oc1cc(O)c2c(c1)O[C@H](c1cc(O)c(O)c(O)c1)[C@H](O)C2` [EPIGALLOCATECHIN], the Ke in experiment [1] worked out at 250 nM; in [2], 300 nM; in experiment [3], 1990 nM. Also, in [4], the Antagonist selectivity ratio worked out at 1.2. Further, the “Ratio Ki” value in [5] is given as 8. Further, the Intrinsic activity entry in experiment [7], in [8] and in experiment [9] was “inactive” throughout.
With `O=c1c(O[C@@H]2O[C@H](CO)[C@H](O)[C@H](O)[C@H]2O)c(-c2ccc(O)c(O)c2)oc2cc(O)cc(O)c12` [HYPEROSIDE], the values for the Ke in experiment [1], in [2] and in [3] were 340 nM, 390 nM and 9070 nM, respectively. Also, the Antagonist selectivity ratio in [4] is reported as 1.1. Also, the “Ratio Ki” value in experiment [5] is 27.
For `CC(C)[C@@H](CN1CC[C@@](C)(c2cccc(O)c2)[C@@H](C)C1)NC(=O)[C@H]1Cc2ccc(O)cc2CN1` [JDTIC], the Antagonist selectivity ratio in experiment [4] amounted to 1250. In experiment [5], the “Ratio Ki” value is recorded as 3800.
In the case of `O=C1C[C@@H](c2ccc(O)cc2)Oc2cc(O)cc(O)c21` [NARINGENIN], the Ke in experiment [1] worked out at 1700 nM; in [2], 2300 nM; in experiment [3], 3680 nM. For the same compound, the Antagonist selectivity ratio in experiment [4] was found to be 1.4. Moreover, the “Ratio Ki” value in experiment [5] was 2.2.
Take `Oc1ccc2c3c1O[C@H]1c4[nH]c5c(c4C[C@@]4(O)[C@@H](C2)N(CC2CC2)CC[C@]314)C[C@@]1(O)[C@H]2Cc3ccc(O)c4c3[C@@]1(CCN2CC1CC1)[C@H]5O4` [NORBINALTORPHIMINE]: the Antagonist selectivity ratio in experiment [4] stood at 520. Also, in [5], the “Ratio Ki” value is recorded as 580.

(Values after ChEMBL document CHEMBL1141265, “Flavonoids as opioid receptor ligands: identification and preliminary structure-activity relationships” (J Nat Prod, 2007).)
